Measured values as given in paper PMC9257424 (The Journal of Biological Chemistry, 2022).
“Also recorded” adds a separate entry of the source.

How the values were obtained:
[1] = biological target: Leeuwenhoekiella blandensis MED217 dGTPase (SAMHD1 homolog), wild type, residues 3 to 442 (Leeuwenhoekiella blandensis MED217); experiment: cryo-EM structure
[2] = biological target: Leeuwenhoekiella blandensis MED217 dGTPase (SAMHD1 homolog), wild type, residues 3 to 442 (Leeuwenhoekiella blandensis MED217); experiment: crystal structure
[3] = biological target: T1, L. blandensis dGTPase (WT) (Leeuwenhoekiella blandensis, UniProt A3XHN1); experiment: Enzyme-coupled dGTPase activity assay, WT enzyme; assay type: biochemical
T1 sequence (A3XHN1 3-442): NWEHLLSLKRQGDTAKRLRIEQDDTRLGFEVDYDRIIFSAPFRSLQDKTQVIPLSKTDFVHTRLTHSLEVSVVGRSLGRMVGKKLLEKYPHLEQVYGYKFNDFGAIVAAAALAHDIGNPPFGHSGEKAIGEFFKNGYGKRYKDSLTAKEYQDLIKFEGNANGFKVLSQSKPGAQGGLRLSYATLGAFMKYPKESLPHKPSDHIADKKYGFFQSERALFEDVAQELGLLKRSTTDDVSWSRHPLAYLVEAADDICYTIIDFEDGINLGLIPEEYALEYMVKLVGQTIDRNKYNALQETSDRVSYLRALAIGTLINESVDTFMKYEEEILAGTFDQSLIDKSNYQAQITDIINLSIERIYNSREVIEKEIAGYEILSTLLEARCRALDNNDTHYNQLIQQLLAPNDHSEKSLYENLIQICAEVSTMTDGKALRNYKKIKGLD

[4] = biological target: T2, L. blandensis dGTPase V74Q (Leeuwenhoekiella blandensis, UniProt A3XHN1, V74Q); experiment: Enzyme-coupled dGTPase activity assay, V74Q mutant; assay type: biochemical
T2 sequence (A3XHN1 3-442 V74Q): T1 sequence (A3XHN1 3-442)
How it was run: (§1)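 Variants of residues 3–442 were made by site-directed mutagenesis, expressed in E. coli BL21(DE3), and purified by Ni–NTA and size exclusion. dATP was serially diluted into buffer containing 1 mM dGTP (100 mM Tris pH 8, 5 mM MgCl2, 125 μM MnCl2, 5 mM phosphate). Reactions started with 1:1 addition of a 2× mix (~120 nM monomer, PNP, XOD). A297 was read at 25 °C, converted to v0/[E]t, and kcat,app versus dATP was Hill-fitted for K1/2.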

[5] = biological target: T3, L. blandensis dGTPase F40N (Leeuwenhoekiella blandensis, UniProt A3XHN1, F40N); experiment: Enzyme-coupled dGTPase activity assay, F40N mutant; assay type: biochemical; details: dATP titration at 1 mM dGTP
T3 sequence (A3XHN1 3-442 F40N): T1 sequence (A3XHN1 3-442)
How it was run: as §1

[6] = biological target: T4, L. blandensis dGTPase R28A (Leeuwenhoekiella blandensis, UniProt A3XHN1, R28A); experiment: Enzyme-coupled dGTPase activity assay, R28A mutant; assay type: biochemical; details: dATP titration at 1 mM dGTP
T4 sequence (A3XHN1 3-442 R28A): T1 sequence (A3XHN1 3-442)
How it was run: as §1

[7] = biological target: T1, L. blandensis dGTPase (WT); experiment: HPLC dGTPase activity assay, WT enzyme; assay type: biochemical; details: mixture of eight standard dNTPs and NTPs, 1 mM each, 1 h
[8] = test system: L. blandensis dGTPase R37A; experiment: Enzyme-coupled dGTPase activity assay, R37A mutant; assay type: biochemical, Leeuwenhoekiella blandensis; details: dATP titration at 1 mM dGTP
How it was run: as §1

Molecule	stoichiometry N [1]	stoichiometry N [2]	EC50 [3]	increase of dGTPase kcat by dATP ([3]; WT, 500 µM dATP versus dGTP-only)	fold activation of turnover rate by dATP ([3]; WT, calculated with n^H = 2, dGTP concentration at saturation)	fold activation of turnover rate by dATP ([3]; WT, calculated with n^H = 2, dGTP less than ~160 µM)	n^H (Hill coefficient) of activation by dATP ([3]; WT, dATP titration at 1 mM dGTP)	EC50 [4]	activation by dATP [5]	activation by dATP [6]	hydrolysis as substrate [7]	activation by dATP [8]
Leeuwenhoekiella blandensis MED217 dGTPase (SAMHD1 homolog), wild type, residues 3 to 442 (enzyme)	6	6										
Nc1ncnc2c1ncn2[C@H]1C[C@H](O)[C@@H](COP(=O)(O)OP(=O)(O)OP(=O)(O)O)O1 [dATP]			36 ± 3 µM	~50%	~1.6 fold	more than threefold	1.3 ± 0.1	180 ± 16 µM	eliminated allosteric activation by dATP	eliminate activation by dATP; also recorded: not activated by dATP	not used as a substrate	eliminate activation by dATP; also recorded: not activated by dATP
